Screening results deposited in PubChem BioAssay by several laboratories.
DSG3 Ab inh = inhibitors of pemphigus antibody binding to DSG3, primary screen, biochemical, bead-based, flow cytometry, scFv-GFP; Desmoglein-3 (Homo sapiens), P32926; DSG3-coupled beads, scFv-anti-DSG3-GFP binding; active compounds read low; binding (percent of control), % at 10 µM; hit rate 0.48% among 310,000; AID 588358, 2011;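 active = binding more than 3 SD below its plate's average and above zero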;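 note: hits lower antibody fragment binding to DSG3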
Target sequence (P32926 whole entry, looked up, the tested form may be a part): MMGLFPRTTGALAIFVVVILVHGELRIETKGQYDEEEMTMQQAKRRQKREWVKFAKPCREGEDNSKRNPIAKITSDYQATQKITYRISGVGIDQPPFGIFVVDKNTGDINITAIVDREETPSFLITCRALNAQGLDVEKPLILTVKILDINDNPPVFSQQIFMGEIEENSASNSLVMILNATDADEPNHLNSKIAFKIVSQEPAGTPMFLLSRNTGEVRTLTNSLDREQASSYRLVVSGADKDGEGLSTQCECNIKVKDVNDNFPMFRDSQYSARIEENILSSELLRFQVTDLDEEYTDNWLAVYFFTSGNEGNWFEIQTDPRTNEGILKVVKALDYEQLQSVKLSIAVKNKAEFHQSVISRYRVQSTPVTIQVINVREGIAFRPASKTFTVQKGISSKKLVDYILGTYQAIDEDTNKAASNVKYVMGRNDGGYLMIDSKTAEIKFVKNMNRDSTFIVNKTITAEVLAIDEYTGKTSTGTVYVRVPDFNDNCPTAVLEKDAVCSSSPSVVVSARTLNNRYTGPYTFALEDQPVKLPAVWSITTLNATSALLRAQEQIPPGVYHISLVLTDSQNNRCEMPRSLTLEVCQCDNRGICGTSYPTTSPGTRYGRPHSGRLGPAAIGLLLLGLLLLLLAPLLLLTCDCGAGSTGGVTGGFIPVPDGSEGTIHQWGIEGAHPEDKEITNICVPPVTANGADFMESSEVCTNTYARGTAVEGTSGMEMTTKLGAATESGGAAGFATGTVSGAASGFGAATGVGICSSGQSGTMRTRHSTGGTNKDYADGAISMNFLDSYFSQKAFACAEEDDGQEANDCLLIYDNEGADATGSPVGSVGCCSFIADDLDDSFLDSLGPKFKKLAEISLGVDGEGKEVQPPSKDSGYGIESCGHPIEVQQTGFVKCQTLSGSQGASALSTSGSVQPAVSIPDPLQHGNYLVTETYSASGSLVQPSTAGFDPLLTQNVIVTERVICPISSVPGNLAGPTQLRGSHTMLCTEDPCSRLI
Arrestin-AP2 inh = inhibitors of beta-arrestin/AP2 binding, primary screen, biochemical, GPCR trafficking, flow cytometry; FITC-arrestin peptide / GST-AP2 beads; AP2 beta2 appendage carries R879A mutation; inhibition, % at 10 µM; hit rate 0.31% among 340,000;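 active = inhibition above a set limit, near 3 SD of compounds lacking own fluorescence, cut at about 54% in these data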;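 note: plate controls were DMSO wells for no effect and 5 µM unlabelled arrestin peptide for full effect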
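Material – AP2 appendage R879A on GSH beads · Buffer or medium – PBS with 0.05% Tween 20 and 0.1% BSA · Probe or stimulus – fluorescein-tagged arrestin peptide at 50 nM final · Incubation – compound with beads 12 min RT, then probe 1 h RT · Detection – high-throughput flow cytometry of beads, ex 488, em 535 nm · Evaluation – percent response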
HDAC3 inh = HDAC3 deacetylase inhibitors, primary screen, biochemical, fluorescence, cell-free homogeneous. inhibition, % at 8.3 µM. recombinant HDAC3, fluorogenic peptide/trypsin coupled. Histone deacetylase 3 (Homo sapiens), O15379. hit rate 0.15% among 320,000; in the data active = inhibition above about 26%, passing the limit was not always enough
LANA-H2A inh = blockers of LANA interaction with H2A/H2B – biochemical, FP readout, HTS, primary screen; Protein LANA1 (Human herpesvirus 8 type P (isolate GK18)), Q9QR71; cell-free LANA-H2A/H2B peptide, fluorescence polarization; inhibition, % (no concentration beside the values); hit rate 0.6% among 320,000; AID 2629, 2010; in the data active = inhibition mostly above about 10%, no sharp cut-off; inactive = mostly below about 6.7%
T cell modulator = modulators of CD8 T cell-vesicle binding, primary screen, mouse 2C CD8+ T cells, flow cytometry. response (vesicle binding), % at 7 µM. 2C CD8+ T cell-vesicle binding; active compounds read low. hit rate 0.068% among 330,000;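 active = response, share of CD8 T cells binding vesicles, and their 90th percentile fluorescence all below set limits, cut at about 80% in these data, passing the limit was not always enough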;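 note: values below 100% mean blocked vesicle binding to the CD8+ T cells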
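System: murine 2C transgenic CD8+ T lymphocytes; also added: QL9-loaded Drosophila micro-vesicles; times: binding 1.5 h at 37 °C; measured by: flow cytometry, PE anti-B7-1 (FL2) versus Alexa647 anti-CD8 (FL8), PFA-fixed; control set: Peptide-free naked vesicles (low) and QL9 vesicles with 0.7% DMSO vehicle (high)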
Starred values were filed as active, the others as inactive; ? = inconclusive; nt = no result shown. An excerpt weighted towards active compounds, which were near 1.5% of everything screened.

SMILES	DSG3 Ab inh	Arrestin-AP2 inh	HDAC3 inh	LANA-H2A inh	T cell modulator
O=C(CC(=O)N1CCOCC1)N1CCOCC1	113	-1	nt	nt	nt
OC(CNCCC1C=Nc2ccccc21)Cn1c2ccc(Cl)cc2c2cc(Cl)ccc21 (stereo not drawn)	129	31	46*	-1	927
O=C(O)Cc1ccc2c(c1)Cc1cccnc1O2	104	nt	nt	nt	nt
Cc1ccc(N2C(=O)[C@@H]3C(C(=O)CN4C(=O)c5ccccc5C4=O)=NN[C@@H]3C2=O)c(C)c1	106	-3	-2	24*	273
CCN(CC)CCN=c1c(C)nc(C#N)c(N)n1O	102	nt	nt	nt	nt
COc1ccc(/C=N\Nc2ccccn2)c(OC)c1	102	-7	1	-2	191
O=C(Cn1cnc2c(cnn2-c2ccccc2)c1=O)N1CCN(c2ccc(F)cc2)CC1	86*	1	-8	1	245
Cc1cc(C)c(CN2CCN(CCCn3ccc(NC(=O)OCc4ccccc4)nc3=O)CC2)c(C)c1	102	2	nt	nt	nt
C#CCNC(=O)C1=C[C@@H](c2coc3ccccc3c2=O)C[C@@H](OCc2ccc(CO)cc2)O1	100	-1	36*	3	314
CCOc1c(Cl)cc(C2NC(=O)NC(C)=C2C(=O)NCc2ccccc2)cc1OC (stereo not drawn)	108	6	3	2	193
Cc1ccc(C)c(S(=O)(=O)N2CCN(C(=O)Cn3c(=O)cnc4ccccc43)CC2)c1	109	-14	2	6	599
CCOC(=O)c1ccc(OC(=O)CCCCCN=C(N)N)cc1	100	-5	93*	-5	373
COCCn1c(C)c(C)c(S(=O)(=O)c2ccccc2)c1N	97	-15	1	1	125
O=C(Cn1cc(C(F)(F)F)ccc1=O)Nc1cc(S(=O)(=O)N2CCOCC2)ccc1Cl	105	4	-8	-2	426
Cn1c(=O)c2c(nc(N3CCOCC3)n2CCSc2ncccn2)n(C)c1=O	112	6	1	11	459
CC(OC(=O)c1cccc(-n2cnnn2)c1)C(=O)Nc1ccc(F)c(F)c1F (stereo not drawn)	106	-6	nt	nt	nt
Oc1ccccc1N1CCN(C(=S)Nc2ccc(SC(F)F)cc2)CC1	98	-8	7	23*	253
CC(=O)N1CCN(S(=O)(=O)c2cccc(C(=O)NC3CC3)c2)CC1	?	2	0	-3	63
COc1ccc(NC(=O)Nc2ccccc2C)c(OC)c1	105	26	7	0	177
COC(=O)c1cc2c(C)nn(-c3ccccc3)c2s1	nt	0	-7	-4	490
COc1ccc(N(CC(=O)N2CCOCC2)S(C)(=O)=O)cc1	105	15	-5	0	154
CN(C)CCNC(=O)Cn1ccc2cc(S(=O)(=O)N3CCCCC3)ccc21	nt	24	-13	9	276
COc1ccc(OC)c(CNC(=O)CCNC(=O)Cn2ccc3ccccc3c2=O)c1	101	3	4	3	418
O=C(Cc1ccccc1)NCc1n[nH]c(=S)n1-c1ccccc1	12*	30	4	-1	298
CCOc1ccc(-c2c(C(=O)N/N=C/c3cccc(Br)c3)nnn2-c2nonc2N)cc1	120	11	-2	20*	195
CCCC(C)c1nnc(NC(=O)CS(=O)(=O)Cc2ccccc2)s1 (stereo not drawn)	107	-1	-2	30*	205
O=c1sc(N2CCN(c3ccc(F)cc3)CC2)nc2ccsc12	79*	-3	0	3	222
CN1CCN(S(=O)(=O)c2cccc(C#N)c2)C(c2ccccc2)C1 (stereo not drawn)	96	-10	nt	nt	nt
COc1cccc(OCc2cc(/C=N/Nc3ccc(C(=O)O)cc3)ccc2OC)c1	61*	3	-3	2	369
CC(=O)c1ccccc1C(=O)N1CCC(CCC(=O)NCc2ccc(F)cc2)CC1	94	nt	nt	nt	nt
